Assay results as given in ChEMBL document CHEMBL4270616, “Asymmetrical meta-methoxylated diarylpentanoids: Rational design, synthesis and anti-cancer evaluation in-vitro” (Eur J Med Chem, 2018).

Columns and labels:
[1] = system: SW-620; assay: Induction of apoptosis in human SW620 cells assessed as late apoptotic cells at 2.5 uM after 72 hrs by Annexin V-FITC/propidium iodide staining based flow cytometry (reference value: 0.29%); assay type: functional
[2] = system: SW-620; assay: Induction of apoptosis in human SW620 cells assessed as early apoptotic cells at 10 uM after 72 hrs by Annexin V-FITC/propidium iodide staining based flow cytometry (reference value: 2.1%); assay type: functional
[3] = system: SW-620; assay: Induction of apoptosis in human SW620 cells assessed as late apoptotic cells at 5 uM after 48 hrs by Annexin V-FITC/propidium iodide staining based flow cytometry (reference value: 0.2%); assay type: functional
[4] = system: SW-620; assay: Induction of apoptosis in human SW620 cells assessed as live cells at 5 uM after 72 hrs by Annexin V-FITC/propidium iodide staining based flow cytometry (reference value: 97.34%); assay type: functional
[5] = system: SW-620; assay: Induction of apoptosis in human SW620 cells after 24 to 72 hrs by Annexin V-FITC/propidium iodide staining based flow cytometry; assay type: functional, cell-based
[6] = system: SW-620; assay: Induction of apoptosis in human SW620 cells assessed as necrotic cells at 1.25 uM after 24 hrs by Annexin V-FITC/propidium iodide staining based flow cytometry (reference value: 0.15%); assay type: functional
[7] = system: SW-620; assay: Induction of apoptosis in human SW620 cells assessed as early apoptotic cells at 10 uM after 24 hrs by Annexin V-FITC/propidium iodide staining based flow cytometry (reference value: 2.35%); assay type: functional
[8] = system: SW-620; assay: Induction of apoptosis in human SW620 cells assessed as live cells at 10 uM after 24 hrs by Annexin V-FITC/propidium iodide staining based flow cytometry (reference value: 97.03%); assay type: functional
[9] = system: SW-620; assay: Induction of apoptosis in human SW620 cells assessed as late apoptotic cells at 10 uM after 48 hrs by Annexin V-FITC/propidium iodide staining based flow cytometry (reference value: 0.2%); assay type: functional
[10] = system: SW-620; assay: Cell cycle arrest in human SW620 cells assessed as decrease in G0/G1 phase after 24 hrs by propidium iodide staining based flow cytometry; assay type: functional
[11] = system: MCF7; assay: Cytotoxicity against human MCF7 cells assessed as inhibition of cell proliferation at 20 uM after 72 hrs by MTT assay relative to control; assay type: functional; settings: MCF7, 72 h
In short: (§1)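 Single-concentration screen at 20 μM with 72 h exposure in DMEM with 10% FBS, final DMSO 0.1%. Read-out was MTT (5 mg/mL, 4 h, 37°C), DMSO solubilisation and absorbance at 570 nm, expressed as percent inhibition. Lines reaching a threshold percentage went on to IC50 determination.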

[12] = system: SW-620; assay: Induction of apoptosis in human SW620 cells assessed as necrotic cells at 10 uM after 24 hrs by Annexin V-FITC/propidium iodide staining based flow cytometry (reference value: 0.15%); assay type: functional
[13] = system: SW-620; assay: Induction of apoptosis in human SW620 cells assessed as early apoptotic cells at 1.25 uM after 72 hrs by Annexin V-FITC/propidium iodide staining based flow cytometry (reference value: 2.1%); assay type: functional
[14] = system: SW-620; assay: Induction of apoptosis in human SW620 cells assessed as live cells at 1.25 uM after 72 hrs by Annexin V-FITC/propidium iodide staining based flow cytometry (reference value: 97.34%); assay type: functional
[15] = system: SW-620; assay: Induction of apoptosis in human SW620 cells assessed as early apoptotic cells at 5 uM after 48 hrs by Annexin V-FITC/propidium iodide staining based flow cytometry (reference value: 2.75%); assay type: functional
[16] = system: SW-620; assay: Induction of apoptosis in human SW620 cells assessed as early apoptotic cells at 5 uM after 72 hrs by Annexin V-FITC/propidium iodide staining based flow cytometry (reference value: 2.1%); assay type: functional
[17] = system: SW-620; assay: Induction of apoptosis in human SW620 cells assessed as necrotic cells at 2.5 uM after 48 hrs by Annexin V-FITC/propidium iodide staining based flow cytometry (reference value: 0.23%); assay type: functional
[18] = system: SW-620; assay: Induction of apoptosis in human SW620 cells assessed as live cells at 2.5 uM after 48 hrs by Annexin V-FITC/propidium iodide staining based flow cytometry (reference value: 96.26%); assay type: functional
[19] = system: SW-620; assay: Induction of apoptosis in human SW620 cells assessed as late apoptotic cells at 1.25 uM after 24 hrs by Annexin V-FITC/propidium iodide staining based flow cytometry (reference value: 0.43%); assay type: functional
[20] = system: SW-620; assay: Induction of apoptosis in human SW620 cells assessed as necrotic cells at 1.25 uM after 48 hrs by Annexin V-FITC/propidium iodide staining based flow cytometry (reference value: 0.23%); assay type: functional
[21] = system: SW-620; assay: Induction of apoptosis in human SW620 cells assessed as necrotic cells at 5 uM after 48 hrs by Annexin V-FITC/propidium iodide staining based flow cytometry (reference value: 0.23%); assay type: functional
[22] = system: SW-620; assay: Induction of apoptosis in human SW620 cells assessed as live cells at 2.5 uM after 24 hrs by Annexin V-FITC/propidium iodide staining based flow cytometry (reference value: 97.03%); assay type: functional
[23] = system: SW-620; assay: Induction of apoptosis in human SW620 cells assessed as live cells at 5 uM after 48 hrs by Annexin V-FITC/propidium iodide staining based flow cytometry (reference value: 96.26%); assay type: functional
[24] = system: SW-620; assay: Induction of apoptosis in human SW620 cells assessed as late apoptotic cells at 5 uM after 72 hrs by Annexin V-FITC/propidium iodide staining based flow cytometry (reference value: 0.29%); assay type: functional
[25] = system: SW-620; assay: Cytotoxicity against human SW620 cells after 72 hrs by MTT assay; assay type: functional, cell-based; settings: SW-620, 72 h
In short: (§2)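 Tumour lines kept in DMEM with 10% FBS and 1% penicillin/streptomycin at 37°C, 5% CO2. Seeded at 1500-5000 cells/well by doubling time and size, 24 h, then compound in DMSO-containing medium (final DMSO 0.1%) for 72 h. MTT (5 mg/mL) 4 h at 37°C, DMSO solubilisation, absorbance at 570 nm.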

[26] = system: MCF7; assay: Cytotoxicity against human MCF7 cells after 72 hrs by MTT assay; assay type: functional, cell-based; settings: MCF7, 72 h; in short: as §2
[27] = system: SW-620; assay: Cytotoxicity against human SW620 cells assessed as inhibition of cell proliferation at 20 uM after 72 hrs by MTT assay relative to control; assay type: functional; settings: SW-620, 72 h; in short: as §1
[28] = system: SW-620; assay: Induction of apoptosis in human SW620 cells assessed as early apoptotic cells at 1.25 uM after 24 hrs by Annexin V-FITC/propidium iodide staining based flow cytometry (reference value: 2.35%); assay type: functional
[29] = system: SW-620; assay: Induction of apoptosis in human SW620 cells assessed as late apoptotic cells at 10 uM after 24 hrs by Annexin V-FITC/propidium iodide staining based flow cytometry (reference value: 0.43%); assay type: functional
[30] = system: SW-620; assay: Anticlonogenic activity against human SW620 cells assessed as colony formation at 2.5 to 5 uM after 10 days by crystal violet staining based imaging analysis (reference value: 100%); assay type: functional
In short: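 SW620 cells seeded at 1000 cells/well in DMEM, left overnight at 37°C, 5% CO2, then exposed to compound for ten days with drug-containing medium renewed every three days. Cells were PBS-washed, fixed in 4% paraformaldehyde for 15 min, stained with 0.5% (w/v) crystal violet for 10 min, air-dried, photographed, and colonies quantified by image analysis.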

[31] = system: A549; assay: Cytotoxicity against human A549 cells after 72 hrs by MTT assay; assay type: functional, cell-based; settings: A549, 72 h; in short: as §2
[32] = system: HT-1080; assay: Cytotoxicity against human HT1080 cells after 72 hrs by MTT assay; assay type: functional, cell-based; settings: HT-1080, 72 h; in short: as §2

COc1ccc(/C=C2\CCC/C(=C\c3cc(OC)c(OC)c(OC)c3)C2=O)cc1OC
Activity [1]: 17.24%
Activity [2]: 2.85%
Activity [3]: 60.42%
Activity [4]: 3.13%
Activity [5]: Dose-dependent effect
Activity [6]: 0.35%
Activity [7]: 40.33%
Activity [8]: 46.2%
Activity [9]: 75.36%
Activity [10]: Dose-dependent effect
inhibition at 20 µM [11]: > 50%
Activity [12]: 0.82%
Activity [13]: 4.06%
Activity [14]: 34.33%
Activity [15]: 12%
Activity [16]: 3.48%
Activity [17]: 0.55%
Activity [18]: 79.03%
Activity [19]: 0.31%
Activity [20]: 0.2%
Activity [21]: 1.55%
Activity [22]: 86.22%
Activity [23]: 26.23%
Activity [24]: 93%
IC50 [25]: 1.8 µM
IC50 [26]: 1.6 µM
inhibition at 20 µM [27]: > 50%
Activity [28]: 9.26%
Activity [29]: 12.66%
Activity [30]: 0%
IC50 [31]: 2.9 µM
IC50 [32]: 1.1 µM

COc1ccc(/C=C2\CCC/C(=C\c3cccc(O)c3)C2=O)cc1OC
Activity [1]: 4.57%
Activity [2]: 2.49%
Activity [3]: 40.61%
Activity [4]: 6.2%
Activity [5]: Dose-dependent effect
Activity [6]: 0.17%
Activity [7]: 42.12%
Activity [8]: 50.73%
Activity [9]: 71.12%
Activity [10]: Dose-dependent effect
inhibition at 20 µM [11]: > 50%
Activity [12]: 0.23%
Activity [13]: 5.22%
Activity [14]: 92.34%
Activity [15]: 12.04%
Activity [16]: 10.2%
Activity [17]: 0.44%
Activity [18]: 91.27%
Activity [19]: 0.31%
Activity [20]: 0.41%
Activity [21]: 2.86%
Activity [22]: 93.7%
Activity [23]: 36.63%
Activity [24]: 81.02%
IC50 [25]: 1.9 µM
IC50 [26]: 2.9 µM
inhibition at 20 µM [27]: > 50%
Activity [28]: 4.33%
Activity [29]: 7.42%
Activity [30]: 0%
IC50 [31]: 4.3 µM
IC50 [32]: 1.7 µM
